ChEMBL document CHEMBL2177094, “Structure dependence of long-chain [18F]fluorothia fatty acids as myocardial fatty acid oxidation probes” (J Med Chem, 2012)

Assays:
Muscle tissue [1] = test: Drug uptake in overnight fasted Sprague-Dawley rat muscle at 0.7 to 1.4 MBq, iv at 30 mins; format: ADME, organism-based; conditions: in vivo, 0.5 h
Procedure, shortened: (§1)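 Female rats fasted overnight, under isoflurane (3.5% induction, 1.5% maintenance). 18F-labelled tracer formulated in 0.5–1.0% BSA/saline, injected via tail vein. Tissues harvested at 30 or 120 min, weighed, gamma-counted, decay-corrected. Uptake expressed as % dose kg/g, i.e. tissue CPM × body wt (kg) × 100 / (tissue wt (g) × dose CPM). POCA groups received 30 mg/kg i.p. 2 h before tracer. n = 5–6.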

Heart [2] = test: Biodistribution in overnight fasted Sprague-Dawley rat heart pellet fraction at 0.7 to 1.4 MBq, iv at 120 mins by Folch-type extraction method; format: ADME, organism-based; conditions: in vivo, 2 h
Procedure, shortened: (§2)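 Female Sprague-Dawley rats, fasted overnight, under isoflurane (3.5% induction, 1.5% maintenance). [18F] tracer in 0.5–1.0% BSA/saline was given by tail vein. POCA group: 30 mg/kg i.p. 120 min before tracer. About 0.5 g tissue was homogenized and sonicated in chloroform/methanol (2:1) at 0 °C, then 40% urea and 5% H2SO4 were added and spun 10 min at 1,800 g. Aqueous, organic and pellet fractions were counted as % of total.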

Brain [3] = test: Drug uptake in overnight fasted Sprague-Dawley rat brain at 0.7 to 1.4 MBq, iv preincubated with POCA for 2 hrs before compound administration measured at 120 mins post treatment; format: ADME, organism-based; conditions: in vivo
Procedure, shortened: (§3)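 Overnight-fasted female Sprague-Dawley rats under isoflurane received the [18F] tracer in 0.5–1.0% BSA/saline by tail vein. POCA group: 30 mg/kg i.p. 2 h before tracer. Tissues were excised at 30 or 120 min, weighed and gamma-counted with decay correction. Uptake = % dose kg/g, i.e. CPM tissue × body wt (kg) × 100 / (tissue wt (g) × CPM dose). n = 5–6.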

Lung [4] = test: Drug uptake in overnight fasted Sprague-Dawley rat lung at 0.7 to 1.4 MBq, iv at 30 mins; format: ADME, organism-based; conditions: in vivo, 0.5 h; procedure, shortened: as §1
Liver [5] = test: Drug uptake in overnight fasted Sprague-Dawley rat liver at 0.7 to 1.4 MBq, iv at 120 mins; format: ADME, organism-based; conditions: in vivo, 2 h; procedure, shortened: as §1
Blood = test: Drug uptake in overnight fasted Sprague-Dawley rat blood at 0.7 to 1.4 MBq, iv at 30 mins; format: ADME, organism-based; conditions: in vivo, 0.5 h; procedure, shortened: as §3
Heart [6] = test: Drug uptake in overnight fasted Sprague-Dawley rat heart at 0.7 to 1.4 MBq, iv preincubated with POCA for 2 hrs before compound administration measured at 120 mins post treatment; format: ADME, organism-based; conditions: in vivo; procedure, shortened: as §1
Liver [7] = test: Biodistribution in overnight fasted Sprague-Dawley rat liver aqueous fraction at 0.7 to 1.4 MBq, iv at 120 mins by Folch-type extraction method; format: ADME, organism-based; conditions: in vivo, 2 h; procedure, shortened: as §2
Muscle tissue [8] = test: Drug uptake in overnight fasted Sprague-Dawley rat muscle at 0.7 to 1.4 MBq, iv preincubated with POCA for 2 hrs before compound administration measured at 120 mins post treatment; format: ADME, organism-based; conditions: in vivo; procedure, shortened: as §1
Muscle tissue [9] = test: Biodistribution in overnight fasted Sprague-Dawley rat muscle organic fraction at 0.7 to 1.4 MBq, iv at 120 mins by Folch-type extraction method; format: ADME, organism-based; conditions: in vivo, 2 h; procedure, shortened: as §2
Heart [10] = test: Biodistribution in overnight fasted Sprague-Dawley rat heart aqueous fraction at 0.7 to 1.4 MBq, iv preincubated with POCA for 2 hrs before compound administration measured at 30 mins post treatment by Folch-type extraction method; format: ADME, organism-based; conditions: in vivo, 0.5 h; procedure, shortened: as §2
Brain [11] = test: Drug uptake in overnight fasted Sprague-Dawley rat brain at 0.7 to 1.4 MBq, iv at 30 mins; format: ADME, organism-based; conditions: in vivo, 0.5 h; procedure, shortened: as §3
Muscle tissue [12] = test: Drug uptake in overnight fasted Sprague-Dawley rat muscle at 0.7 to 1.4 MBq, iv at 120 mins; format: ADME, organism-based; conditions: in vivo, 2 h; procedure, shortened: as §1
Heart [13] = test: Biodistribution in overnight fasted Sprague-Dawley rat heart pellet fraction at 0.7 to 1.4 MBq, iv at 30 mins by Folch-type extraction method; format: ADME, organism-based; conditions: in vivo, 0.5 h; procedure, shortened: as §2
Liver [14] = test: Biodistribution in overnight fasted Sprague-Dawley rat liver pellet fraction at 0.7 to 1.4 MBq, iv at 30 mins by Folch-type extraction method; format: ADME, organism-based; conditions: in vivo, 0.5 h; procedure, shortened: as §2
Heart [15] = test: Biodistribution in overnight fasted Sprague-Dawley rat heart organic fraction at 0.7 to 1.4 MBq, iv at 120 mins by Folch-type extraction method; format: ADME, organism-based; conditions: in vivo, 2 h; procedure, shortened: as §2
Heart [16] = test: Biodistribution in overnight fasted Sprague-Dawley rat heart organic fraction at 0.7 to 1.4 MBq, iv preincubated with POCA for 2 hrs before compound administration measured at 30 mins post treatment by Folch-type extraction method; format: ADME, organism-based; conditions: in vivo, 0.5 h; procedure, shortened: as §2
Kidney = test: Drug uptake in overnight fasted Sprague-Dawley rat kidney at 0.7 to 1.4 MBq, iv preincubated with POCA for 2 hrs before compound administration measured at 30 mins post treatment; format: ADME, organism-based; conditions: in vivo, 0.5 h; procedure, shortened: as §1
Bone = test: Drug uptake in overnight fasted Sprague-Dawley rat bone at 0.7 to 1.4 MBq, iv at 120 mins; format: ADME, organism-based, Bone element; conditions: in vivo, 2 h; procedure, shortened: as §3
Muscle tissue [17] = test: Biodistribution in overnight fasted Sprague-Dawley rat muscle pellet fraction at 0.7 to 1.4 MBq, iv preincubated with POCA for 2 hrs before compound administration measured at 120 mins post treatment by Folch-type extraction method; format: ADME, organism-based; conditions: in vivo; procedure, shortened: as §2
Liver [18] = test: Biodistribution in overnight fasted Sprague-Dawley rat liver organic fraction at 0.7 to 1.4 MBq, iv at 30 mins by Folch-type extraction method; format: ADME, organism-based; conditions: in vivo, 0.5 h; procedure, shortened: as §2
Lung [19] = test: Drug uptake in overnight fasted Sprague-Dawley rat lung at 0.7 to 1.4 MBq, iv preincubated with POCA for 2 hrs before compound administration measured at 30 mins post treatment; format: ADME, organism-based; conditions: in vivo, 0.5 h; procedure, shortened: as §1
Lung [20] = test: Drug uptake in overnight fasted Sprague-Dawley rat lung at 0.7 to 1.4 MBq, iv preincubated with POCA for 2 hrs before compound administration measured at 120 mins post treatment; format: ADME, organism-based; conditions: in vivo; procedure, shortened: as §1
Liver [21] = test: Drug uptake in overnight fasted Sprague-Dawley rat liver at 0.7 to 1.4 MBq, iv at 30 mins; format: ADME, organism-based; conditions: in vivo, 0.5 h; procedure, shortened: as §1
Heart [22] = test: Drug uptake in overnight fasted Sprague-Dawley rat heart at 0.7 to 1.4 MBq, iv at 120 mins; format: ADME, organism-based; conditions: in vivo, 2 h; procedure, shortened: as §3
Heart [23] = test: Biodistribution in overnight fasted Sprague-Dawley rat heart aqueous fraction at 0.7 to 1.4 MBq, iv preincubated with POCA for 2 hrs before compound administration measured at 120 mins post treatment by Folch-type extraction method; format: ADME, organism-based; conditions: in vivo; procedure, shortened: as §2
Liver [24] = test: Biodistribution in overnight fasted Sprague-Dawley rat liver pellet fraction at 0.7 to 1.4 MBq, iv preincubated with POCA for 2 hrs before compound administration measured at 30 mins post treatment by Folch-type extraction method; format: ADME, organism-based; conditions: in vivo, 0.5 h; procedure, shortened: as §2
Heart [25] = test: Biodistribution in overnight fasted Sprague-Dawley rat heart organic fraction at 0.7 to 1.4 MBq, iv preincubated with POCA for 2 hrs before compound administration measured at 120 mins post treatment by Folch-type extraction method; format: ADME, organism-based; conditions: in vivo; procedure, shortened: as §2
Heart [26] = test: Biodistribution in overnight fasted Sprague-Dawley rat heart aqueous fraction at 0.7 to 1.4 MBq, iv at 120 mins by Folch-type extraction method; format: ADME, organism-based; conditions: in vivo, 2 h; procedure, shortened: as §2
Muscle tissue [27] = test: Biodistribution in overnight fasted Sprague-Dawley rat muscle pellet fraction at 0.7 to 1.4 MBq, iv preincubated with POCA for 2 hrs before compound administration measured at 30 mins post treatment by Folch-type extraction method; format: ADME, organism-based; conditions: in vivo, 0.5 h; procedure, shortened: as §2
Liver [28] = test: Biodistribution in overnight fasted Sprague-Dawley rat liver organic fraction at 0.7 to 1.4 MBq, iv preincubated with POCA for 2 hrs before compound administration measured at 30 mins post treatment by Folch-type extraction method; format: ADME, organism-based; conditions: in vivo, 0.5 h; procedure, shortened: as §2

SMILES | Drug uptake (Muscle tissue [1]) [%IDKg/g] | Drug uptake (Heart [2]) [%] | Drug uptake (Brain [3]) [%IDKg/g] | Drug uptake (Lung [4]) [%IDKg/g] | Drug uptake (Liver [5]) [%IDKg/g] | Drug uptake (Blood) [%IDKg/g] | Drug uptake (Heart [6]) [%IDKg/g] | Drug uptake (Liver [7]) [%] | Drug uptake (Muscle tissue [8]) [%IDKg/g] | Drug uptake (Muscle tissue [9]) [%] | Drug uptake (Heart [10]) [%] | Drug uptake (Brain [11]) [%IDKg/g] | Drug uptake (Muscle tissue [12]) [%IDKg/g] | Drug uptake (Heart [13]) [%] | Drug uptake (Liver [14]) [%] | Drug uptake (Heart [15]) [%] | Drug uptake (Heart [16]) [%] | Drug uptake (Kidney) [%IDKg/g] | Drug uptake (Bone) [%IDKg/g] | Drug uptake (Muscle tissue [17]) [%] | other results
O=C(O)CCCCSCCCCCCCCCCCC[18F] | 0.039 | 67.39 | 0.0519 | 0.0621 | 0.7548 | 0.029 | 0.2288 | 10.15 | 0.0599 | 39.74 | 3.84 | 0.033 | 0.0263 | 70.16 | 44.72 | 28.56 | 63.99 | 0.3441 | 0.2467 | 31.41 | Drug uptake (Liver [18]): 45.61%; Drug uptake (Lung [19]): 0.1163 %IDKg/g; Drug uptake (Lung [20]): 0.0536 %IDKg/g; Drug uptake (Liver [21]): 1.126 %IDKg/g; Drug uptake (Heart [22]): 0.2815 %IDKg/g; Drug uptake (Heart [23]): 3.3%; Drug uptake (Liver [24]): 34.35%; Drug uptake (Heart [25]): 74.2%; Drug uptake (Heart [26]): 4.03%; Drug uptake (Muscle tissue [27]): 48.85%; Drug uptake (Liver [28]): 54.88%
O=C(O)CCSCCCCCCCCCCCCCC[18F] | 0.0303 | 71.45 | 0.031 | 0.0755 | 0.3759 | 0.0392 | 0.1025 | 8.18 | 0.0197 | 48.9 | 7.73 | 0.02 | 0.0181 | 78.72 | 32.97 | 26.14 | 67.58 | 0.235 | 0.2934 | 32.62 | Drug uptake (Liver [18]): 51.66%; Drug uptake (Lung [19]): 0.0998 %IDKg/g; Drug uptake (Lung [20]): 0.0244 %IDKg/g; Drug uptake (Liver [21]): 0.6292 %IDKg/g; Drug uptake (Heart [22]): 0.2144 %IDKg/g; Drug uptake (Heart [23]): 3.39%; Drug uptake (Liver [24]): 16.53%; Drug uptake (Heart [25]): 74.91%; Drug uptake (Heart [26]): 2.39%; Drug uptake (Muscle tissue [27]): 27.04%; Drug uptake (Liver [28]): 51.76%
O=C(O)CCSCCCC/C=C\CCCCCCCC[18F] | 0.0201 | 88.78 | 0.0206 | 0.0496 | 0.8488 | 0.0441 | 0.076 | 5.68 | 0.0216 | 21.98 | 10.15 | 0.0206 | 0.0171 | 88.67 | 71.69 | 9.34 | 62.03 | 0.1932 | 0.461 | 35.36 | Drug uptake (Liver [18]): 19.87%; Drug uptake (Lung [19]): 0.0458 %IDKg/g; Drug uptake (Lung [20]): 0.0179 %IDKg/g; Drug uptake (Liver [21]): 1.1847 %IDKg/g; Drug uptake (Heart [22]): 0.8164 %IDKg/g; Drug uptake (Heart [23]): 4.19%; Drug uptake (Liver [24]): 24.88%; Drug uptake (Heart [25]): 66.66%; Drug uptake (Heart [26]): 1.86%; Drug uptake (Muscle tissue [27]): 32.74%; Drug uptake (Liver [28]): 58.8%
